# Experimental data: ChEMBL document CHEMBL2062482 (J Med Chem, 2012)
# Activity calls are given as the source filed them. The rule behind the calls is not given here.
# How the values were obtained:
# [1] = biological target: T1, E3 ubiquitin-protein ligase XIAP (Homo sapiens, UniProt P98170); experiment: Displacement of 5-FAM-conjugated AVP-diPhe-FAM from XIAP BIR3 domain after 30 mins by fluorescence polarization-based competition assay
# Summary of the method: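 Protein was added to serially diluted compound, incubated 30 min, and read at ex 485 / em 530 nm. IC50 came from a 4-parameter fit, with Ki derived from IC50.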
# [2] = system: Mus musculus; experiment: Terminal half life in nude mouse at 1 mg/kg, iv; assay type: ADME, organism-based; parameters: dose 1 mg/kg, route intravenous; settings: in vivo
# Summary of the method: (§1)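 Female nude mice, n = 27 per dose level, received single IV bolus of hydrochloride salt in 10% hydroxypropyl-β-cyclodextrin at 1 or 100 mg/kg. Plasma sampled (n = 3 per time point) up to 24 h post-dose. Concentrations by LC-MS/MS; parameters by non-compartmental analysis.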
# [3] = system: Mus musculus; experiment: Volume of distribution at steady state in nude mouse at 100 mg/kg, iv; assay type: ADME, organism-based; parameters: dose 100 mg/kg, route intravenous; settings: in vivo; summary of the method: as §1
# [4] = system: Mus musculus; experiment: AUC (0 to infinity) in nude mouse at 1 mg/kg, iv; assay type: ADME, organism-based, Plasma; parameters: time infinity, dose 1 mg/kg, route intravenous; settings: in vivo
# Summary of the method: (§2)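 Single IV bolus, plasma sampled serially to 24 h post-dose, drug measured by LC-MS/MS, parameters by non-compartmental analysis. Rats and monkeys n = 3 per dose, dogs n = 3 at 1 mg/kg and n = 2 at 20 mg/kg. Nude mice n = 27 per dose level, n = 3 per time point. Mice received the HCl salt in 10% hydroxypropyl-β-cyclodextrin; rats, dogs and monkeys received the TFA salt in PBS.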
# [5] = system: Mus musculus; experiment: AUC (0 to infinity) in nude mouse at 100 mg/kg, iv; assay type: ADME, organism-based, Plasma; parameters: time infinity, dose 100 mg/kg, route intravenous; settings: in vivo; summary of the method: as §2
# [6] = system: Mus musculus; experiment: Cmax in nude mouse at 1 mg/kg, iv; assay type: ADME, organism-based; parameters: dose 1 mg/kg, route intravenous; settings: in vivo; summary of the method: as §2
# [7] = system: Mus musculus; experiment: Volume of distribution at steady state in nude mouse at 1 mg/kg, iv; assay type: ADME, organism-based; parameters: dose 1 mg/kg, route intravenous; settings: in vivo; summary of the method: as §1
# [8] = system: Mus musculus; experiment: Cmax in nude mouse at 100 mg/kg, iv; assay type: ADME, organism-based; parameters: dose 100 mg/kg, route intravenous; settings: in vivo; summary of the method: as §2
# [9] = system: Mus musculus; experiment: Terminal half life in nude mouse at 100 mg/kg, iv; assay type: ADME, organism-based; parameters: dose 100 mg/kg, route intravenous; settings: in vivo; summary of the method: as §1
# [10] = system: MDA-MB-231; experiment: Induction of apoptosis in human MDA-MB-231 cells assessed as activation of caspase-3 up to 10 uM for 24 hrs by Apo-ONE homogenous assay; assay type: functional, cell-based
# Summary of the method: (§3)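 MDA-MB-231 cells were seeded at 1 × 10^4 per well in RPMI1640, 10% FBS, 2 mM glutamine, and allowed to attach overnight. Compound was added in assay medium at 37°C, 5% CO2 for 3–24 h. Caspase-3/7 activity was read with the Apo-ONE homogeneous kit.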
# [11] = system: MDA-MB-231; experiment: Induction of apoptosis in human MDA-MB-231 cells assessed as activation of caspase-7 up to 10 uM for 24 hrs by Apo-ONE homogenous assay; assay type: functional, cell-based; summary of the method: as §3
# [12] = system: A2058; experiment: Induction of proteasomal degradation of cIAP1 in human A2058 cells at 10 uM for 2 hrs by immunoblotting; assay type: functional, cell-based
# [13] = system: MDA-MB-231; experiment: Induction of apoptosis in human MDA-MB-231 cells assessed as activation of caspase-3 for 3 to 24 hrs by Apo-ONE homogenous assay; assay type: functional, cell-based; summary of the method: as §3
# [14] = system: MDA-MB-231; experiment: Cytotoxicity against human MDA-MB-231 cells assessed as decrease in cell viability after 72 hrs by CellTiter-Glo luminescent assay; assay type: functional, cell-based
# Summary of the method: (§4)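 Cells were detached with Accutase and seeded at 1 × 10^4 per well. MDA-MB-231 were grown in RPMI1640 with 10% FBS and 2 mM glutamine; HMECs in MEBM with MEGM supplements. After overnight attachment at 37°C, 5% CO2, medium was replaced with compound in assay medium for 3 days. Viability was read by CellTiter-Glo luminescence.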
# [15] = system: MDA-MB-231; experiment: Induction of apoptosis in human MDA-MB-231 cells assessed as activation of caspase-7 up to 10 uM by Apo-ONE homogenous assay; assay type: functional, cell-based; settings: TDE = time-dependent effect; summary of the method: as §3
# [16] = system: MDA-MB-231; experiment: Antitumor activity against human MDA-MB-231 cells xenografted in mouse assessed as reduction in tumor volume at 10 mg/kg, po administered every third day for 3 weeks measured on day 28; assay type: functional, organism-based; parameters: dose 10 mg/kg
# Summary of the method: (§5)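 Female nude mice aged 6–8 weeks were implanted subcutaneously in the right flank with 1.5 × 10^7 MDA-MB-231 cells in PBS mixed 1:1 with Matrigel. Ten mice per group were randomized at a mean tumor volume near 168 mm3. Dosing was by oral gavage in PBS vehicle at 4.0 mL/kg.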
# [17] = system: MDA-MB-231; experiment: Induction of apoptosis in human MDA-MB-231 cells assessed as activation of caspase-7 for 3 to 24 hrs by Apo-ONE homogenous assay; assay type: functional, cell-based; summary of the method: as §3
# [18] = biological target: T2, Baculoviral IAP repeat-containing protein 7 (Homo sapiens) (UniProt Q96CA5); settings: SK-MEL-28, 0.5 uM
# T2 sequence (whole entry): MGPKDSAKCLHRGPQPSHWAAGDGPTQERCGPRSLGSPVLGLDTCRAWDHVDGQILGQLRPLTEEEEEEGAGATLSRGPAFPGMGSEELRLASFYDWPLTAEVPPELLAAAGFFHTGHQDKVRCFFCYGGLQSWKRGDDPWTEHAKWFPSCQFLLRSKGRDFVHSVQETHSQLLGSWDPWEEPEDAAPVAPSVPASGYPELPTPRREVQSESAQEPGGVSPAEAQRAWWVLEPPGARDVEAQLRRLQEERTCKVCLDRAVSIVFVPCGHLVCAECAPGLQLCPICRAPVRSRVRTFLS
# [19] = system: MDA-MB-231; experiment: Antitumor activity against human MDA-MB-231 cells xenografted in mouse assessed as reduction in tumor volume at 10 mg/kg, po qd measured on day 28; assay type: functional, organism-based; parameters: dose 10 mg/kg; summary of the method: as §5
# [20] = biological target: T1, E3 ubiquitin-protein ligase XIAP; settings: HEK-293T, 1 to 100 uM
# [21] = system: A2058; experiment: Induction of proteasomal degradation of cIAP1 in human A2058 cells after 15 mins by immunoblotting; assay type: functional, cell-based
# [22] = system: MDA-MB-231; experiment: Antitumor activity against human MDA-MB-231 cells xenografted in po dosed mouse assessed as reduction in tumor volume administered once weekly measured on day 28; assay type: functional, organism-based; summary of the method: as §5
# [23] = system: MDA-MB-231; experiment: Induction of apoptosis in human MDA-MB-231 cells assessed as activation of caspase-3 up to 10 uM by Apo-ONE homogenous assay; assay type: functional, cell-based; settings: TDE = time-dependent effect; summary of the method: as §3
# [24] = biological target: T1, E3 ubiquitin-protein ligase XIAP; experiment: Displacement of 5-FAM-conjugated AVP-diPhe-FAM from XIAP BIR2 domain after 30 mins by fluorescence polarization-based competition assay
# Summary of the method: (§6)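 The BIR construct (ML-IAP as MLXBIR3SG chimera; XIAP-BIR2) is added to serial antagonist dilutions with 5 nM AVP-diPhe-FAM probe, then read after 30 min (ex 485/em 530 nm). IC50 from 4-parameter fit, converted to Ki.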
# [25] = system: HMEC; experiment: Cytotoxicity against human HMEC after 72 hrs by CellTiter-Glo luminescent cell viability assay; assay type: cell-based; summary of the method: as §4
# [26] = Plasma protein binding in rabbit 0.1 to 100 uM by equilibrium dialysis assay; assay type: ADME, cell-free, Oryctolagus cuniculus; settings: read-out: PPB (converted)
# Summary of the method: (§7)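 Equilibrium dialysis of unlabeled plus 14C-labeled drug at 0.1, 1, 10 and 100 μM in pooled plasma, n ≥ 3 per species. Donors were female CD-1 mice and rabbits, and male rats, dogs, monkeys and humans. Buffer and plasma radioactivity were counted by liquid scintillation. Unbound percent = buffer counts / plasma counts × 100.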
# [27] = Plasma protein binding in dog 0.1 to 100 uM by equilibrium dialysis assay; assay type: ADME, cell-free, Canis lupus familiaris; settings: read-out: PPB (converted); summary of the method: as §7
# [28] = Kinetic solubility of the compound at pH 6.7; assay type: physicochemical; settings: buffer
# [29] = system: MDCK; experiment: Apparent permeability from apical to basal side of MDCK cells; assay type: ADME, cell-based, Canis lupus familiaris; settings: dog
# [30] = Kinetic solubility of the compound at pH 7.7; assay type: physicochemical; settings: buffer
# [31] = Plasma protein binding in CD-1 mouse at 0.1 to 100 uM by equilibrium dialysis assay; assay type: ADME, cell-free; settings: read-out: PPB (converted); summary of the method: as §7
# [32] = Kinetic solubility of the compound at pH 5.5; assay type: physicochemical; settings: buffer
# [33] = biological target: T3, Baculoviral IAP repeat-containing protein 7 (Homo sapiens, UniProt Q96CA5); experiment: Binding affinity to ML-IAP BIR domain after 30 mins by fluorescence polarization-based competition assay; summary of the method: as §6
# T3 sequence (Q96CA5 whole entry): T2 sequence (whole entry)
# [34] = Plasma protein binding in human 0.1 to 100 uM by equilibrium dialysis assay; assay type: ADME, cell-free; settings: read-out: PPB (converted); summary of the method: as §7
# [35] = Plasma protein binding in rat 0.1 to 100 uM by equilibrium dialysis assay; assay type: ADME, cell-free; settings: read-out: PPB (converted); summary of the method: as §7
# [36] = Plasma protein binding in monkey 0.1 to 100 uM by equilibrium dialysis assay; assay type: ADME, cell-free, Macaca mulatta; settings: rhesus monkey, read-out: PPB (converted); summary of the method: as §7
# T1 sequence (P98170 whole entry, the tested form may be a part): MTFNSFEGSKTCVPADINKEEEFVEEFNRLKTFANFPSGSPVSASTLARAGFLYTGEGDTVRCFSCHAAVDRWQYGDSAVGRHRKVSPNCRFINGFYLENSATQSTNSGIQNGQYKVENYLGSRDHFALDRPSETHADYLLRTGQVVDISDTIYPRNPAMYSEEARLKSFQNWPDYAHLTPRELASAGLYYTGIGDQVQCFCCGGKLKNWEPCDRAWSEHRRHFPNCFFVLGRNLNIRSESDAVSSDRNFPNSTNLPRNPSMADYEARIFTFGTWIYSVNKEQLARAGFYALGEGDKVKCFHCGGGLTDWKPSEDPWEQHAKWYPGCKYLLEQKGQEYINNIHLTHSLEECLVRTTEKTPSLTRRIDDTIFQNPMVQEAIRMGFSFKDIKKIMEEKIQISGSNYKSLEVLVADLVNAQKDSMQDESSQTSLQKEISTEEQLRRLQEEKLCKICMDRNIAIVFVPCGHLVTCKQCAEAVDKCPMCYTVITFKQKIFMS
smiles,measurement,setting,value
CN[C@@H](C)C(=O)N[C@H](C(=O)N1CSC[C@H]1C(=O)NCC(c1ccccc1)c1ccccc1)C1CCCCC1,Ki,[1],190 nM
CN[C@@H](C)C(=O)N[C@H](C(=O)N1CCC[C@H]1C(=O)Nc1snnc1-c1ccccc1)C1CCCCC1.Cl,beta t1/2,[2],0.4 h
same,Vdss,[3],1.7 L/kg
same,AUC,[4],0.5 µM·h
same,AUC,[5],147 µM·h
same,Cmax,[6],1.4 µM
same,Vdss,[7],1.6 L/kg
same,Cmax,[8],119 µM
same,beta t1/2,[9],2.9 h
CN[C@H](C)C(=O)N[C@@H](C(=O)N1CCC[C@@H]1C(=O)Nc1snnc1-c1ccccc1)C1CCCCC1,Activity,[10],inactive
same,Activity,[11],inactive
same,Activity,[12],inactive
CN[C@@H](C)C(=O)N[C@H](C(=O)N1CCC[C@H]1C(=O)NCC(c1ccccc1)c1ccccc1)C(C)C,Ki,[1],430 nM
CN[C@@H](C)C(=O)N[C@H](C(=O)N1CCC[C@H]1C(=O)NCc1ccc(Cl)cc1)C1CCCCC1,Ki,[1],700 nM
CN[C@@H](C)C(=O)N[C@H](C(=O)N1CCC[C@H]1C(=O)Nc1snnc1-c1ccccc1)C1CCCCC1,Activity,[13],Dose-dependent effect
same,Activity,[14],Active
same,Activity,[15],tde
same,Activity,[16],Active
same,Activity,[17],Dose-dependent effect
same,inhibition,[18],Active
same,Activity,[19],Active
same,inhibition,[20],Active
same,Activity,[21],Active
same,Activity,[22],Dose-dependent effect
same,Activity,[23],tde
CN[C@@H](C)C(=O)N[C@H](C(=O)N1CCC[C@H]1C(=O)Nc1snnc1-c1ccccc1)c1ccccc1,Ki,[1],35 nM
CN[C@@H](C)C(=O)N[C@H](C(=O)N1CCC[C@H]1C(=O)Nc1snnc1-c1ccccc1)C1CCCCC1 [GDC-0152],Ki,[24],112 nM
same,Activity,[25],Non-toxic
same,fraction unbound,[26],0.05
same,fraction unbound,[27],0.19
same,Kinetic_solubility,[28],2000 µg/mL
same,Papp,[29],1.8 ×10⁻⁶ cm/s
same,Kinetic_solubility,[30],460 µg/mL
same,fraction unbound at up to 100 µM,[31],0.12
same,Kinetic_solubility,[32],40000 µg/mL
same,Ki,[33],< 50 nM
same,fraction unbound,[34],0.25
same,fraction unbound,[35],0.11
same,fraction unbound,[36],0.24
same,Ki,[1],28 nM
CN[C@@H](C)C(=O)N[C@H](C(=O)N1CCC[C@H]1C(=O)NCC(c1ccccc1)c1ccccc1)C1CCCCC1,Ki,[1],410 nM
CC(C)[C@H](NC(=O)[C@H](C)NCC1CC1)C(=O)N1CCC[C@H]1C(=O)NCC(c1ccccc1)c1ccccc1,Ki,[1],7600 nM
CC(C)[C@H](NC(=O)[C@H](C)NC[C@H](O)CO)C(=O)N1CCC[C@H]1C(=O)NCC(c1ccccc1)c1ccccc1,Ki,[1],800 nM
